# Compound activity as filed in PubChem.
# MC4R antag cAMP – MC4R antagonists of cAMP signaling, primary screen, cell-based, TR-FRET, antagonist arm of biased-ligand search | Melanocortin receptor 4 (Homo sapiens), P32245 | MC4R-expressing cells, MTII-stimulated cAMP, LANCE TR-FRET | inhibition, % at 6.5 µM | 360,000 compounds, 0.48% hits;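 active = inhibition above its plate's cutoff, the mean of tested wells on that plate plus 3 SD, cut at about 29% in these data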
# Target sequence (P32245 whole entry, looked up): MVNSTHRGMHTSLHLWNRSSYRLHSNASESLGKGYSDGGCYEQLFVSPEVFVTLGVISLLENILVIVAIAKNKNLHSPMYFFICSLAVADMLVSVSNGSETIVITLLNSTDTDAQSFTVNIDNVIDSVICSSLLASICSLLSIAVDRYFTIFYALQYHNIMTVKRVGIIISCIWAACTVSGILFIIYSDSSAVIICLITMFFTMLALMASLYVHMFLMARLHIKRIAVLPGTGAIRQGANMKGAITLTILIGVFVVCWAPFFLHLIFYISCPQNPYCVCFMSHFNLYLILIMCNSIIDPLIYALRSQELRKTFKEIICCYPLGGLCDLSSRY
#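 Assay system: U2OS cells stably expressing human melanocortin 4 receptor (MC4R) / Dosing: 6.5 µM / Timing: compound 30 min, challenge 1 h, detection 1 h / Measured by: Eu-cAMP/anti-cAMP TR-FRET, emission 671 nm / Replicates: singlicate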
# NTR1 agonist – agonists of human NTR1, primary screen, imaging, U2OS cells, beta-arrestin-GFP, high content; AID 493036, 2011; activation, % at 20 µM; Neurotensin receptor type 1 (Homo sapiens), P30989; NTR1-U2OS beta-arrestin-GFP spot imaging, agonist mode; 330,000 compounds, 0.17% hits;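 active = activation at or above 40% of the spot to cytoplasm intensity ratio, with at least 20 cells analyzed; inconclusive = wells under 20 cells, flagged as cytotoxic or low count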
# Target sequence (P30989 whole entry, looked up): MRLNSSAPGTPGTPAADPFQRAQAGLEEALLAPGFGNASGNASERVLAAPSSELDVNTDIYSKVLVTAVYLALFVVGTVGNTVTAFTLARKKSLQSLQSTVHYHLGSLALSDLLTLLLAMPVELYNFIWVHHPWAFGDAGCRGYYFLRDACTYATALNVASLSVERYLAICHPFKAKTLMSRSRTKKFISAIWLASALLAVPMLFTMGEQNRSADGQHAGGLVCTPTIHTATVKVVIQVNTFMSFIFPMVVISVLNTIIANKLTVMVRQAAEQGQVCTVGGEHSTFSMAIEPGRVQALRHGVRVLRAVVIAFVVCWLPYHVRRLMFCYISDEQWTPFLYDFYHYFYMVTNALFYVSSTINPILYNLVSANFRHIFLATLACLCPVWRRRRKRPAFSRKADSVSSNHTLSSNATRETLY
# MC4R barr agon – MC4R agonists recruiting beta-arrestin, primary screen, cell-based, luminescence, agonist arm of biased-ligand search; activation, % at 8.9 µM; U2OS MC4R beta-arrestin complementation; percent of melanotan II response, DMSO zero; 360,000 compounds, 0.98% hits; Melanocortin receptor 4 (Homo sapiens), P32245;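 active = activation above a per-plate cutoff, the mean activation of sample wells on that plate plus 3 SD, cut at about 8% in these data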
# AI-2 QS modul – Vibrio harveyi AI-2 quorum sensing modulators, primary screen, JMH597 strain, luminescence/OD600 ratio; Vibrio harveyi JMH597 AI-2 luminescence/OD600 ratio, 9 h; active compounds read low; strain lacks LuxN and CqsS sensors; 0 = neutral-control median; activity change, % at 7.5 µM; 300,000 compounds, 0.4% hits; in the data active = activity change below about -75%, passing the limit was not always enough; inconclusive = no clear call, values can overlap the other calls;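 note: luminescence divided by OD600 gain over 9 h not by final OD600 alone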
# JMH597 growth rt – Vibrio harveyi growth inhibition, confirmation, counter-screen for AI-2 quorum sensing project, JMH597 strain, OD600 absorbance; 9 h; lacks LuxN and CqsS sensors; growth inhibition, % at 7.5 µM; shares compounds with AI-2 QS modul; 750 compounds, 1% hits;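 active = every replicate shows growth inhibition above 50%; inconclusive = at least half, but not all, replicates pass that cutoff; inactive = fewer than half of replicates pass it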
# BB721 const-QS lum – luminescence inhibition in constitutive-on V. harveyi, confirmation, counter-screen for LuxS inhibitor project, strain BB721, luminescence readout | shares compounds with AI-2 QS modul | Vibrio harveyi BB721 luminescence, 9 h | inhibition, % at 7.5 µM | 750 compounds, 95% hits;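 active = inhibition above about 80% in every replicate, not just on average, limit read from the data; inconclusive = at least half of replicates past the limit, but not all; inactive = fewer than half of replicates past the limit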
# BB721 growth rt – growth inhibition of V. harveyi BB721, confirmation, cytotoxicity control for AI-2 quorum sensing inhibitors, strain BB721, absorbance OD600 | shares compounds with AI-2 QS modul | Vibrio harveyi BB721 growth, 9 h | growth inhibition, % at 7.5 µM | 750 compounds, 3% hits;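 active = every replicate shows growth inhibition above 50%; inconclusive = at least half but not all replicates above 50% inhibition; inactive = under half of replicates above 50% inhibition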
# JMH597 AI-2 mod – Vibrio harveyi AI-2 signaling luminescence modulation – JMH597 strain, confirmation | shares compounds with AI-2 QS modul | Vibrio harveyi JMH597 AI-2 quorum sensing luminescence, 9 h; luxN and CqsS knockout, AI-2 only | 750 compounds, 97% hits | inhibition, % at 7.5 µM;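 active = every replicate shows more than 75% inhibition of signal versus neutral control wells; inconclusive = half to three quarters of replicates exceed 75% inhibition; inactive = fewer than half of replicates exceed 75% inhibition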
# A number is an active result; i = inactive; ? = inconclusive; nt = no result given. This is a sample that favours compounds with a hit; in the whole collection about 1.8% have one here.
SMILES,MC4R antag cAMP,NTR1 agonist,MC4R barr agon,AI-2 QS modul,JMH597 growth rt,BB721 const-QS lum,BB721 growth rt,JMH597 AI-2 mod
O=C(NCc1ccccc1)c1cc(-c2cccc(O)c2)on1,i,i,i,-82.0,i,88.1,i,91.9
COc1ccccc1-c1sc2ccccc2c1-c1ccc(OCCN2CCCCC2)cc1,i,i,i,nt,nt,nt,nt,nt
Cc1cc(NC(=O)Cn2nc3c(cc2=O)CCCC3)ccc1Br,i,i,i,-97.3,i,99.6,i,99.8
N#CCSc1ccccc1NC(=O)COC(=O)CCN1C(=O)C2CC=CCC2C1=O (stereo not given),i,i,i,nt,nt,nt,nt,nt
CC(=O)Nc1cc(-c2cccc(C(=O)N(C)C)c2)cn2c(-c3cccc(C(=O)N(C)C)c3)cnc12,i,nt,i,nt,nt,nt,nt,nt
C=C(C)C(O)CC/C(C)=C/Cc1c(O)ccc(C(=O)/C=C/c2ccc(O)cc2)c1O (stereo not given),i,i,9.6,nt,nt,nt,nt,nt
O=C(N/N=C/c1c[nH]c2ccccc12)c1cc(-c2ccc(-c3ccccc3)cc2)n[nH]1,i,i,i,i,nt,nt,nt,nt
CC(=O)c1cccc(OCc2cc(C(=O)N(C)Cc3nccs3)no2)c1,i,nt,i,nt,nt,nt,nt,nt
O=C(O)c1ccc(N2C(=O)CC(SC(=NCc3ccc4c(c3)OCO4)Nc3ccccc3)C2=O)cc1 (stereo not given),i,i,i,i,nt,nt,nt,nt
COc1ccc(/C=N/NC(=O)c2ccc(Cl)cc2)cc1Cn1cc(Cl)cn1,i,i,8.7,i,nt,nt,nt,nt
CCOC(=O)CC1CCCCN1C(=O)c1cc(COc2cccc3cnccc23)on1 (stereo not given),i,i,i,-86.5,i,87.6,i,93.3
CS(=O)(=O)Oc1ccc2c(c1)O/C(=C\c1cccnc1)C2=O,i,i,i,i,nt,nt,nt,nt
Cc1cc(C)n2nc(SC(C)C(=O)N(C)c3ccccc3)nc2n1 (stereo not given),i,i,i,nt,nt,nt,nt,nt
O/N=C/c1cn(-c2ccccc2)nc1-c1ccccc1,i,nt,i,i,nt,nt,nt,nt
O=C(NCCc1ccccc1)C(c1ccccc1F)N(C(=O)c1csnn1)C1CC1 (stereo not given),i,i,i,nt,nt,nt,nt,nt
O=C(Cc1ccccc1[N+](=O)[O-])Nc1ccc(S(=O)(=O)N2CCCC2)cc1,i,i,i,?,i,92.9,i,94.0
Clc1nc(-c2ccccc2)ncc1Oc1ccccc1,i,i,i,-84.5,i,97.0,i,97.6
CC1CCN(S(=O)(=O)c2ccc(Cl)cc2)CC1,i,i,i,i,nt,nt,nt,nt
C=C(CN(C)C)C(=O)c1cc(C)ccc1C,47,nt,i,nt,nt,nt,nt,nt
COc1ccccc1C(=O)COC(=O)c1c(-c2ccccc2)noc1C,i,i,i,i,nt,nt,nt,nt
O=C(/C=C/c1cccc(Cl)c1)Nc1ncccn1,i,i,i,i,nt,nt,nt,nt
NC(=O)c1c(NC(=O)Cn2nc(C(=O)O)c3ccccc3c2=O)sc2c1CCC2,i,i,i,i,nt,nt,nt,nt
COc1ccc(CNC(=O)/C=C/c2ccccc2[N+](=O)[O-])cc1,i,i,i,-80.1,i,95.0,i,96.4
CCc1ccc(S(=O)(=O)Nc2ccc(Br)cn2)cc1,i,i,i,?,i,i,i,94.8
CN(C)c1ccc(S(=O)(=O)NCC(=O)N2CCN(c3ccccc3)CC2)cc1[N+](=O)[O-],i,i,i,i,nt,nt,nt,nt
SMILES,MC4R antag cAMP,NTR1 agonist,MC4R barr agon,AI-2 QS modul,JMH597 growth rt,BB721 const-QS lum,BB721 growth rt,JMH597 AI-2 mod
COC(=O)C1CCCCN1C(=O)c1cc(COc2cccc3cnccc23)on1 (stereo not given),i,i,i,-90.6,i,91.9,i,95.2
Nc1c(C(=O)c2ccc(Cl)cc2)sc2c1c(=O)[nH]c(=O)n2-c1ccccc1,i,i,i,i,nt,nt,nt,nt
Cc1c(C(=O)Nc2ccccn2)oc2ccccc12,i,i,i,i,nt,nt,nt,nt
O=C1CC2(CCN(C(=O)c3cccc(Br)c3)CC2)Oc2ccccc21,i,i,i,i,nt,nt,nt,nt
OC(CNCCC(c1ccccc1)c1ccccc1)COc1ccccc1 (stereo not given),i,i,25,i,nt,nt,nt,nt
Cc1nn(Cc2ccc(Cl)cc2)c(C)c1NC(=O)c1noc2c1CCCCC2,i,i,i,i,nt,nt,nt,nt
CC(=O)c1cccc(Oc2ncccn2)c1,i,i,i,i,nt,nt,nt,nt
CN(C)S(=O)(=O)c1ccc(NC(=O)CN2C(=O)NC3(CCCC3)C2=O)cc1,i,i,i,-78.9,i,?,i,82.1
CC1CCN(C(=O)c2cc(-c3ccccc3O)on2)CC1,i,i,i,-84.0,i,95.3,i,96.5
CC(=O)c1cccc(NC(=O)CSC(=O)c2ccccc2)c1,i,i,i,-86.7,i,95.2,i,96.7
CCc1ccc(OC(=O)Cc2ccc(OC)c(S(=O)(=O)N3CCOCC3)c2)cc1,i,i,i,nt,nt,nt,nt,nt
CCCCOCCCNC(=O)c1cccs1,i,i,i,i,nt,nt,nt,nt
Cc1cc(OC(C)C(=O)NCc2cccnc2)c2c(C)cc(=O)oc2c1 (stereo not given),i,i,i,i,nt,nt,nt,nt
CC(C)COc1cccc(C(=O)N(CC(=O)Nc2ccccc2C(F)(F)F)Cc2ccco2)c1,i,i,i,nt,nt,nt,nt,nt
O=C1C=CC(=O)N1c1ccccc1N1C(=O)C=CC1=O,36.7,nt,i,nt,nt,nt,nt,nt
CCN(CC)C(=O)C1=C(C)N(Cc2ccc(C(C)(C)C)cc2)C(=O)C(CC(=O)NCCN2CCOCC2)C1 (stereo not given),i,nt,i,nt,nt,nt,nt,nt
COCCn1c(=S)[nH]c2cc(C(=O)N3CCc4ccccc43)ccc2c1=O,i,i,i,-78,nt,nt,nt,nt
CN(CC(=O)Nc1ccc(Cl)c(C(F)(F)F)c1)C(=O)c1cccs1,i,i,i,-88.7,i,97.7,i,98.2
Cc1ccc(CCN2CCN=C2Nc2ccccc2)cc1,i,i,i,nt,nt,nt,nt,nt
O=C(/C=C/c1ccccc1[N+](=O)[O-])Oc1ccccc1,nt,i,nt,-80.6,i,79.3,i,87.8
CSC1=NC2(C[C@H]2c2ccccc2)C(=O)N1C (stereo not given in full),i,i,i,i,nt,nt,nt,nt
CCc1nn(CC(=O)Nc2ccc(Br)c(C)c2)c(=N)s1,i,i,i,-95.0,i,98.8,i,99.3
Cc1ccccc1NC(=O)Cc1nc(COC(=O)/C=C/c2ccc(F)cc2)cs1,i,nt,i,nt,nt,nt,nt,nt
CN(Cc1nccs1)C(=O)c1cc(COc2cccc3cnccc23)on1,i,i,i,-93.9,i,97.4,i,98.7
COc1ccc(/C(N)=N/OC(=O)Cc2ccc(C)cc2)cc1,i,i,i,-90.9,i,95.3,i,96.8
